From PubChem
UPR XBP1 act = activators of adaptive XBP1 UPR arm, primary screen, cell-based, CHO-XBP1 luciferase reporter, luminescence, uHTS; IRE1-XBP1 UPR activation; percent of tunicamycin response, DMSO as zero; activation, % at 20 µM; actives 0.33% (n = 330,000);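 active = versus positive control, 20 µM dose yields 30% or more activation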;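 also: 100% = tunicamycin at 10 µg/mL and 0% = DMSO only wells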
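incubation = overnight seeding at 37 °C, 6 h compound treatment at 37 °C | assay system = CHO-XBP1 cells stably carrying IRE1-XBP1-driven luciferase reporter | input = 1000 cells per well | detection = luciferase luminescence | dosing = single point, 20 µM final compound, 1% DMSO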
PvdQ acylase = P. aeruginosa PvdQ acylase inhibitors, primary screen, biochemical, fluorescence, plate reader and imaging, single point; AID 488965, 2010; purified PvdQ acylase; PvdQ acylase [Pseudomonas aeruginosa LESB58]; inhibition, % at 10 µM; actives 0.063% (n = 340,000); in the data active = inhibition above about 30%, passing the limit was not always enough;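 also: 0% = vehicle neutral wells and 100% = reference inhibitor wells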
UPR CHOP act = activators of apoptotic CHOP UPR arm, primary screen, cell-based, CHO-CHOP luciferase reporter, luminescence, uHTS; actives 0.34% (n = 330,000); activation, % at 10 µM; UPR activation; percent of tunicamycin response over DMSO baseline;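 active = at 10 µM dose, activation of 40% or more, normalized to positive control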;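 also: 100% = tunicamycin at 10 µg/mL and 0% = DMSO alone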
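Test system: CHO CHOP reporter cells. Input: 500 CHO-CHOP cells per well. Medium: F12 with 10% FBS. Technique: luciferase luminescence. Measure: percent activation relative to tunicamycin control. Dosing: 10 µM compound, 0.5% DMSO. Timing: 16-18 h cell attachment, then 6 h compound exposure, 37 °C.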
CHOP inhibitor = inhibitors of CHOP promoter induction, primary screen, cell-based, unfolded protein response, luciferase reporter. inhibition, % at 10 µM. actives 3.8% (n = 220,000). CHO-K1 CHOP-promoter luciferase, tunicamycin-induced, 15-18 h. AID 2732, 2010;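 active = compounds that reduced the stress-induced luciferase reporter signal by more than about 70% of percent inhibition, limit read from the data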;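 also: 0% = tunicamycin plus vehicle and 100% = wells without tunicamycin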
UPR XBP1 confirm = IRE1-XBP1 UPR arm activators, confirmation, cell-based, CHO-XBP1 luciferase reporter, luminescence, single concentration; AID 485299, 2010; activation, % at 20 µM; shares compounds with UPR XBP1 act; actives 63% (n = 1,000);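 active = reporter signal at least 30% of the positive control's activation in two or more of four replicate wells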;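 also: plate controls were DMSO negative control for no effect and tunicamycin 10 µg/mL positive control for full effect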
* marks the source's active call; other numbers are inactive results. The sample as a whole holds a higher share of hits than the screen did.

What do the screens show for `COc1ccc(N(C(=O)Cn2nnc(-c3ccc(Cl)cc3)n2)C(C(=O)NCC2CCCO2)c2ccc(C)cc2)cc1` (centres undefined)?
UPR XBP1 act: 3; PvdQ acylase: -12; UPR CHOP act: 5; CHOP inhibitor: 56

Results for Cn1nc(C(F)(F)F)c(/C=N/OC(=O)c2ccccc2Cl)c1SCc1ccccc1Cl ?
UPR XBP1 act: 89*; PvdQ acylase: -10; UPR CHOP act: 26; CHOP inhibitor: 35; UPR XBP1 confirm: 98*

Results for CCC(=O)Nc1nnc(SCC(=O)c2ccc3c(c2)Cc2ccccc2-3)s1 ?
UPR XBP1 act: 52*; PvdQ acylase: 2; UPR CHOP act: -2; CHOP inhibitor: 33; UPR XBP1 confirm: 29*

How did COc1ccc2c(c1)NC(c1cc(Cl)cc(Cl)c1O)c1cccn1-2 (centres undefined) do in these assays?
UPR XBP1 act: 49*; PvdQ acylase: -17; UPR CHOP act: 6; CHOP inhibitor: 30; UPR XBP1 confirm: 57*

What do the screens show for `C[C@H](CO)N1C[C@H](C)[C@@H](CN(C)C(=O)Nc2ccc(C(F)(F)F)cc2)Oc2c(NC(=O)Nc3ccc(C(F)(F)F)cc3)cccc2C1=O`?
UPR XBP1 act: 37*; PvdQ acylase: -18; UPR CHOP act: 7; UPR XBP1 confirm: 28

What do the screens show for `COc1ccc(C(=O)NCC(=O)OCC(=O)N2CCC(C)CC2)cc1OC`?
UPR XBP1 act: -1; PvdQ acylase: -4; UPR CHOP act: 0; CHOP inhibitor: 11

What do the screens show for `Cc1cn(CC(=O)NCCCn2ccnc2)c(=O)[nH]c1=O`?
PvdQ acylase: -12

Results for CCCCN(CC)S(=O)(=O)c1ccc(C(=O)N=c2sc3cc(NC(C)=O)ccc3n2C)cc1 ?
UPR XBP1 act: 137*; PvdQ acylase: 18; UPR CHOP act: 23; CHOP inhibitor: 47; UPR XBP1 confirm: 106*

Results for Cc1ccc(OCCN2C(=O)C(=O)c3cc(C)ccc32)cc1 ?
UPR XBP1 act: 18; PvdQ acylase: -8; UPR CHOP act: 2; CHOP inhibitor: -30

Results for Cc1cc(NC(=O)c2cccc(S(=O)(=O)N3CCC(C)CC3)c2)no1 ?
UPR XBP1 act: -6; PvdQ acylase: -4; UPR CHOP act: 2

How did N#Cc1cc2c(nc1SCC(=O)Nc1sc3c(c1C#N)CCC3)CCCC2 do in these assays?
UPR XBP1 act: 51*; PvdQ acylase: 9; UPR CHOP act: 7; CHOP inhibitor: -61; UPR XBP1 confirm: 30*

What do the screens show for `CN(C)c1ccc(/C=N/NC(=O)c2nnn(-c3nonc3N)c2CN2CCCCCC2)cc1`?
UPR XBP1 act: 59*; PvdQ acylase: -10; UPR CHOP act: 24; UPR XBP1 confirm: 20

How did COc1ccccc1NC(=O)c1cc2c(CO)cnc(C)c2oc1=Nc1ccccc1 do in these assays?
UPR XBP1 act: 501*; PvdQ acylase: 2; UPR CHOP act: 12; UPR XBP1 confirm: 168*

What do the screens show for `Cn1c(CCNC(=O)c2ccccc2F)nnc1SCC(=O)Nc1nncs1`?
UPR XBP1 act: -3; PvdQ acylase: -2; UPR CHOP act: 2

How did CC(C)CC(=O)Nc1cccc2c1C(=O)N(c1ccccc1)C2=O do in these assays?
UPR XBP1 act: -1; PvdQ acylase: -16; UPR CHOP act: 0; CHOP inhibitor: 19

Results for CC(C)CC(CO)N1CCN(C(=O)c2cccc(C(F)(F)F)c2)CCC1=O (centres undefined) ?
UPR XBP1 act: -2; PvdQ acylase: -17; UPR CHOP act: 0; CHOP inhibitor: 16

How did O=c1[nH]c(N/N=C/c2ccccc2Br)nnc1-c1ccccc1 do in these assays?
UPR XBP1 act: 14; PvdQ acylase: -13; UPR CHOP act: 1; CHOP inhibitor: 20

How did Cc1nc(Sc2nnnn2C)c2c3c(sc2n1)CCC3 do in these assays?
UPR XBP1 act: 37*; PvdQ acylase: -4; UPR CHOP act: 4; CHOP inhibitor: -100; UPR XBP1 confirm: 9
